Screening results as filed in PubChem.
The list is not random: actives were taken first. Their share in the collection is about 3.7%.
GPR7 antag: blocks human GPR7 receptor signaling; GPR7-expressing cells, fluorescence antagonist assay; inhibition, % at 4.4 µM; 1.1% of 290,000 active; P48145; AID 1861; in the data active = inhibition above about 16%, passing the limit was not always enough;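 also: cells stimulated with the agonist NPW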
EP2 antag: inhibitors of human EP2 prostaglandin E2 receptor; P43116; C6 glioma cells expressing human EP2, cAMP TR-FRET; cells stimulated with saturating PGE2; inhibition, % at 25 µM; 0.52% of 260,000 active; AID 1422;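 active = percent inhibition above 40 after rounding to a whole number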;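 also: rat C6 glioma host cells with rolipram phosphodiesterase inhibitor present; the protocol text gives 20 µM as final concentration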
Target sequence (P43116 whole entry, looked up): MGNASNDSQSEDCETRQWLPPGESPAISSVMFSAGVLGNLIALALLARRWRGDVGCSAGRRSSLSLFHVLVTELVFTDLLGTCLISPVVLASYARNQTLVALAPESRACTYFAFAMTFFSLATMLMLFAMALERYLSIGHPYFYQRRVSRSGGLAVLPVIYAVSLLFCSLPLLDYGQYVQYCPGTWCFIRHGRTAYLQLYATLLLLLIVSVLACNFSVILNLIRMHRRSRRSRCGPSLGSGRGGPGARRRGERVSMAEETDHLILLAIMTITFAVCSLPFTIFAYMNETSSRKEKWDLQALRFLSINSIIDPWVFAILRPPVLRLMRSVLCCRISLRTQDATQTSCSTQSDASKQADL
EP2 modulator: modulates human prostaglandin E2 receptor EP2 signaling; EP2-expressing cells, cAMP HTRF FRET, PGE2 co-stimulation; induction, % at 25 µM; 0.83% of 260,000 active; AID 940;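 active = compounds whose cAMP rise, as percent of the full-agonist control response, exceeds 60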;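 also: rat C6 glioma line stably carrying human EP2 under a CMV promoter; the protocol text gives 20 µM as final concentration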
OX1R antag-1: OX1R (human) antagonism; 1.8% of 330,000 active; O43613; inhibition, % at 6.6 µM; OX1R-expressing cells, FRET antagonist read-out; in the data active = inhibition mostly above about 38%, no sharp cut-off; inactive = mostly below about 40%
CHO parental Ca: counter-screen for OX1R antagonists: effect in parental CHO cells | inhibition, % at 5.6 µM | AID 463079 | parental CHO-K1, ATP-induced calcium, Fluo-8 fluorescence | 0.63% of 330,000 active;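 active = inhibition above that plate's mean sample inhibition plus 3 SD, cut at about 26% in these data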
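Assay system: untransfected parental CHO cell line. Also added: ATP agonist challenge. Dosing: one dose, 5.6 µM nominal. Measured by: Fluo-8 fluorescence. Read-out: % inhibition. Benchmarks: ATP wells versus no-ATP DMSO wells. Repeats: no replicates.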
OX1R antag-2: blocks the human orexin 1 receptor; CHO/OX1R cells, Fluo-8 calcium fluorescence, orexin A; inhibition, % at 5 µM; O43613; 0.43% of 330,000 active;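 active = inhibition above its plate's threshold, mean inhibition of all tested compounds on the plate plus 3 SD, cut at about 37% in these data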
OX1R HTRF confirm: OX1R (human) antagonism, HTRF confirmed; OX1R-expressing cells, HTRF antagonist assay; 49% of 1,800 active; inhibition, % at 6.6 µM; shares compounds with OX1R antag-1; in the data active = inhibition above about 55%;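 also: CHO cells expressing OX1R stimulated with orexin A at about EC80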
CHO-K1 HTRF: counter-screen: parental CHO-K1 HTRF response; shares compounds with OX1R antag-1; 48% of 1,800 active; parental CHO-K1 cells, HTRF counterscreen; inhibition, % at 6.6 µM; in the data active = inhibition above about 17%
Hits are given with their value; n = inactive; x = not tested or not shown.

SMILES	GPR7 antag	EP2 antag	EP2 modulator	OX1R antag-1	CHO parental Ca	OX1R antag-2	OX1R HTRF confirm	CHO-K1 HTRF
O=c1sc(Nc2ccccc2)nc2ccsc12	n	n	n	85	n	n	92	n
COc1ccccc1NC(=O)COC(=O)c1cc([N+](=O)[O-])ccc1N1CCCC1	x	x	x	n	n	n	x	x
O=C(/C=C1\NC2(CCCC2)Cc2ccccc21)C(=O)N/N=C/c1ccccc1O	n	n	n	82.1	n	n	n	n
O=C(Nc1ccc(Cl)c(-c2nc3ccccc3[nH]2)c1)c1ccc2c(c1)OCO2	n	n	n	82.2	n	n	84.1	n
COc1cccc2cc(C(C)=O)c(=O)oc12	n	n	n	n	n	n	x	x
O=C(Cc1ccccc1)Nc1ccc(N2CCCCC2)cc1	n	n	n	n	n	n	x	x
N#Cc1cc(NCC2CCCO2)c([N+](=O)[O-])cc1C#N (stereo unspecified)	n	n	n	126.1	n	n	n	71.1
COc1ccc(NC(=O)c2nc(C)n(-c3ccc([N+](=O)[O-])cc3)n2)cc1	n	n	n	106.7	n	n	n	32.6
O=C(CNC(=O)c1ccccc1)N/N=C/c1ccc([N+](=O)[O-])o1	n	n	n	98	n	n	n	75
Cc1cc(C)nc(NC(=O)c2ccc([N+](=O)[O-])o2)n1	n	n	n	78	n	n	n	80
Cc1ccc(SC[C@H](Cc2ccccc2)N2CC[C@@H](NC(=O)OCc3ccccc3)CCC2=O)cc1	n	x	x	n	n	n	x	x
CCc1nnc(N/N=C/c2cccs2)n1N	n	n	n	84.1	n	n	n	n
O=C(C1CCCN(S(=O)(=O)c2cccc3nsnc23)C1)N1CCCCCC1 (stereo unspecified)	n	n	n	n	n	n	x	x
CCOC(=O)c1cc(OC(=O)c2cccc([N+](=O)[O-])c2)n(-c2ccccc2)n1	n	n	n	n	n	n	x	x
O=C1C=C(c2cccc3c2oc2ccccc23)CCC1	x	n	x	80.5	n	n	60.4	n
COc1ccc(NC(=S)Nc2ccc3nsnc3c2)cc1	n	42	n	88	n	n	n	40
COc1ccc(OCC(=O)Nc2c3c(nn2C(C)(C)C)CS(=O)(=O)C3)cc1	n	x	x	n	n	n	x	x
COc1cccc(C(=O)N(Cc2cc3cc(C)ccc3[nH]c2=O)C(C)C)c1	n	n	n	77.1	n	n	68.2	n
COc1ccc(CN(CCC#N)C(=S)NC(=O)c2ccccc2)cc1	n	n	n	n	n	n	x	x
O=[N+]([O-])c1ccc2c(c1)nc1n2CCN(CC2CCCO2)C1 (stereo unspecified)	n	n	n	81.0	n	n	n	27.0
Cc1cc2nnc(SCC(=O)Nc3ccc(Cl)cc3)n2c2ccccc12	x	n	n	x	x	x	x	x
Cc1ccc(-c2cc(C(F)F)n3ncc(C(=O)N4CCc5ccccc54)c3n2)cc1	n	n	n	n	n	n	x	x
O=C(Cc1ccccc1[N+](=O)[O-])Nc1ccc(S(=O)(=O)N2CCCC2)cc1	n	x	x	n	n	n	x	x
Cc1cc(C(F)(F)F)n2nc(-c3sccc3-n3cccc3)cc2n1	n	x	n	n	n	n	x	x
CC(=O)N(C1=C(N2CCOCC2)C(=O)c2ccccc2C1=O)c1ccc(C(=O)O)cc1	n	n	n	125	n	n	98	86
SMILES	GPR7 antag	EP2 antag	EP2 modulator	OX1R antag-1	CHO parental Ca	OX1R antag-2	OX1R HTRF confirm	CHO-K1 HTRF
COc1ccc(C(=O)Oc2cccc(Nc3ncnc4ccccc34)c2)cc1OC	n	n	n	84	n	n	n	n
OCCC1CN(Cc2ccn[nH]2)CCN1Cc1ccc(F)c(F)c1 (stereo unspecified)	n	n	n	n	n	n	x	x
CCNc1nc(OC)nc(Oc2ccc(=O)n(-c3ccccc3)n2)n1	n	n	n	n	n	n	x	x
CC1(C)CC(=O)C2=C(C1)Nc1ccccc1NC2c1cccc(F)c1 (stereo unspecified)	n	x	x	x	x	x	x	x
CCN(CC(=O)Nc1c(F)cccc1F)C(=O)CNC(=O)c1ccc(Br)o1	x	x	x	60	n	n	x	x
COc1ccc(NC2=C(NC(C)=O)C(=O)c3ccccc3C2=O)cc1	n	x	x	97	n	n	78	96
Cc1cc(C)nc(NC(=O)c2cc([N+](=O)[O-])cc([N+](=O)[O-])c2)n1	n	n	n	111	n	n	n	68
CSCCC(NC(=O)/C(=C\c1ccco1)NC(=O)c1ccco1)C(=O)O (stereo unspecified)	n	x	x	n	n	n	x	x
